Data reported in ChEMBL document CHEMBL4373735, “N-alkyl-hydroxybenzoyl anilide hydroxamates as dual inhibitors of HDAC and HSP90, downregulating IFN-γ induced PD-L1 expression” (Eur J Med Chem, 2020).
The source made the active and inactive calls. The rule behind the calls is not given here.

Experiments:
Histone deacetylase 5 = Histone deacetylase 5 (Homo sapiens, UniProt Q9UQL6); assay: Inhibition of recombinant human C-terminal His-fusion tagged HDAC5 (657 to 1123 residues) expressed in baculovirus infected insect cells using Boc-K(Ac)-AMC as substrate after 60 mins by fluorimetry analysis
How it was run: (§1)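 Isoform assays run by an outside contractor. […] Trichostatin A tested in parallel the same way as control.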

[1] = target: Histone deacetylase (Homo sapiens) (UniProt Q13547+O15379+Q9UBN7+Q92769+Q9UQL6+Q8WUI4+Q9BY41+Q96DB2+P56524+Q9UKV0+Q969S8); assay: Inhibition of HDAC in human H1975 cells assessed as Histone H3 acetylation after 24 hrs by Western blot analysis; format: cell-based
How it was run: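 Whole-cell lysates from H1975 cells after 24 h culture with compound at the indicated concentrations. Acetylated α-tubulin and acetylated histone H3 detected by immunoblot: SDS-PAGE, PVDF transfer, primary antibody overnight at 4°C, HRP secondary, ECL. Repeated at least three times.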

Histone deacetylase 11 = Histone deacetylase 11 (Homo sapiens, UniProt Q96DB2); assay: Inhibition of human recombinant N-terminal Streptavidin2-tagged HDAC11 (1 to 347 residues) expressed in baculovirus infected insect cells using Boc-Lys(TFA)-AMC as substrate after 60 mins by fluorescence assay; how it was run: as §1
[2] = target: T1, Heat shock protein HSP90 (Homo sapiens) (UniProt P07900+P08238); assay: Inhibition of HSP90 in human H1975 cells assessed as downregulation of SRC protein level by Western blot analysis; format: cell-based
How it was run: (§2)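 H1975 cells given DMSO or 0.1-3 μM compound for 24 h, or 1 μM for varying times. HSP70 and HSP90 client proteins detected by Western blot of whole-cell lysates, with GAPDH as internal control. Repeated in at least three independent experiments.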

Histone deacetylase 3 = Histone deacetylase 3 (Homo sapiens, UniProt O15379); assay: Inhibition of human recombinant full length C-terminal His-tagged HDAC3 (1 to 428 residues) expressed in baculovirus infected insect cells using RHK-K(Ac)-AMC as substrate after 60 mins by fluorimetry analysis; how it was run: as §1
Histone deacetylase 2 = Histone deacetylase 2 (Homo sapiens, UniProt Q92769); assay: Inhibition of recombinant human GST-tagged HDAC2 (1 to 488 residues) expressed in baculovirus infected sf21 cells using RHK-K(Ac)-AMC as substrate after 60 mins by fluorimetry assay; how it was run: as §1
Histone deacetylase 9 = Histone deacetylase 9 (Homo sapiens, UniProt Q9UKV0); assay: Inhibition of human HDAC9 using (Boc-Lys(trifluoroacetyl)-AMC) as substrate by fluorescence assay; how it was run: as §1
NCI-H1975 [3] = assay: Induction of apoptosis in human NCI-H1975 cells assessed as activation of caspase 3 at 0.1 to 3 uM measured after 48 hrs immunoblot analysis; format: functional, cell-based
How it was run: (§3)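 H1975 cells cultured with compound at the indicated concentrations for 48 h, then immunoblotted with the indicated antibodies. Lysis buffer was ice-cold RIPA-type with phosphatase and protease inhibitors, 30 min on ice. Proteins separated on 8-15% SDS-PAGE, transferred to PVDF, primary antibody overnight at 4°C, HRP secondary 1 h at room temperature, ECL detection.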

A549 = assay: Antiproliferative activity against human A549 cells assessed as cell growth inhibition after 48 hrs by sulforhodamine B assay; format: functional; details: Homo sapiens, A549, 48 h
How it was run: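 Cells seeded at 5000/well overnight; baseline plate fixed with 10% TCA at time of compound addition (T0). Treated with DMSO or graded doses for 48 h, fixed with 10% TCA, stained with 0.4% (w/v) SRB in 1% acetic acid, washed with 1% acetic acid, dye solubilised in 10 mM Trizma base, absorbance at 515 nm. GI50 from T0-corrected growth; at least three independent experiments, SD reported.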

[4] = target: T1, Heat shock protein HSP90 (Homo sapiens); assay: Inhibition of HSP90 in human H1975 cells assessed as induction of HSP70 expression by Western blot analysis; format: cell-based; how it was run: as §2
NCI-H1975 [5] = assay: Inhibition of PD-L1 cell surface expression in IFNgamma-stimulated human NCI-H1975 cells at 0.74 uM after 48 hrs by FITC staining based FACScan flow cytometry analysis; format: functional
How it was run: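 Cells seeded at 3.2×10^5/well and treated with IFN-γ 20 ng/ml with or without compound for 48 h. Then 3×10^5 cells stained with mouse anti-PD-L1 5 µg/ml for 1 h, followed by FITC goat anti-mouse IgG for 1 h, in PBS/0.05% BSA. FITC mean fluorescence intensity measured by FACScan and expressed relative to untreated cells. Mean ± S.D. of three independent experiments.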

NCI-H1975 [6] = assay: Induction of apoptosis in human NCI-H1975 cells assessed as activation of caspase 9 at 0.1 to 3 uM measured after 48 hrs immunoblot analysis; format: functional, cell-based; how it was run: as §3
[7] = target: Polyamine deacetylase HDAC10 (Homo sapiens, UniProt Q969S8); assay: Inhibition of human HDAC10 using fluorescent-labelled p53 residues 379 to 382 (RHKKAc) peptide as substrate by fluorescence assay; how it was run: as §1
NCI-H1975 [8] = assay: cells; format: functional; details: Homo sapiens, NCI-H1975, 48 h
[9] = target: T1, Heat shock protein HSP90 (Homo sapiens); assay: Inhibition of HSP90 in human H1975 cells assessed as downregulation of Rb protein level by Western blot analysis; format: cell-based; how it was run: as §2
HCT-116 = assay: cells; format: functional; details: Homo sapiens, HCT-116, 48 h
[10] = target: Heat shock protein HSP 90-alpha (Homo sapiens, UniProt P07900); assay: Inhibition of FITC-geldanamycin binding to recombinant human full-length C-terminal His-tagged HSP90alpha expressed in Escherichia coli after 3 hrs by fluorescence polarization assay
NCI-H1975 [11] = assay: Induction of apoptosis in human NCI-H1975 cells assessed as activation of gamma H2AX at 0.1 to 3 uM measured after 48 hrs immunoblot analysis; format: functional, cell-based; how it was run: as §3
Histone deacetylase 4 = Histone deacetylase 4 (Homo sapiens, UniProt P56524); assay: Inhibition of recombinant N-terminal GST-tagged and C-terminal His-tagged human HDAC4 expressed in baculovirus infected insect cells using RHK-K(Ac)-AMC as substrate after 60 mins by fluorimetry analysis; how it was run: as §1
[12] = target: NAD-dependent protein deacetylase sirtuin-1 (Homo sapiens, UniProt Q96EB6); assay: Inhibition of human recombinant N-terminal His-tagged SIRT1 (1 to 747 residues) expressed in Escherichia coli using Ac-RHK-K(Ac)-AMC as substrate after 30 mins in presence of NAD+ by fluorimetry analysis; how it was run: as §1
Histone deacetylase = format: cell-based, Homo sapiens; details: hela
[13] = target: T1, Heat shock protein HSP90 (Homo sapiens); assay: Inhibition of HSP90 in human H1975 cells assessed as downregulation of EGFR protein level by Western blot analysis; format: cell-based; how it was run: as §2
[14] = target: T1, Heat shock protein HSP90 (Homo sapiens); assay: Inhibition of HSP90 in human H1975 cells assessed as downregulation of FAK protein level by Western blot analysis; format: cell-based; how it was run: as §2

Sequence of NAD-dependent protein deacetylase sirtuin-1 (Q96EB6 whole entry, the tested form may be a part): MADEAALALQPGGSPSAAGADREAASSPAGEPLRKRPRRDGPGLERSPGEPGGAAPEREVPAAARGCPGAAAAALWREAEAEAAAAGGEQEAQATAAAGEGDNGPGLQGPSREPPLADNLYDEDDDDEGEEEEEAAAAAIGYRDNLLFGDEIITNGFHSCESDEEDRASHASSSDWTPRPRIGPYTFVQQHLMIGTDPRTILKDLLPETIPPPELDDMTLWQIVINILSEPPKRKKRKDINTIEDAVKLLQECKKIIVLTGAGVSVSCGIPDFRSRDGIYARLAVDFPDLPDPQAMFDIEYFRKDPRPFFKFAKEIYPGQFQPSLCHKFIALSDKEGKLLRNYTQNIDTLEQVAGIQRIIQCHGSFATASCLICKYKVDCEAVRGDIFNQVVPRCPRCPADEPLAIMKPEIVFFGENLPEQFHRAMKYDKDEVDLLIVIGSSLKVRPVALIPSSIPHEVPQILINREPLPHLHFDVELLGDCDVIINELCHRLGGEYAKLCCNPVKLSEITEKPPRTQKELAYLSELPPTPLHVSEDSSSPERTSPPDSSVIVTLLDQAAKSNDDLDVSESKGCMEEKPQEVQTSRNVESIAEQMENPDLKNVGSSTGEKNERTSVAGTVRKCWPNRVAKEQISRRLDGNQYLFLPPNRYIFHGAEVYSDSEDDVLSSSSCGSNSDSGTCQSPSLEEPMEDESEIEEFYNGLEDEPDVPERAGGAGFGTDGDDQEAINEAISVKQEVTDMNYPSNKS
Sequence of Histone deacetylase 5 (Q9UQL6 whole entry, the tested form may be a part, canonical isoform): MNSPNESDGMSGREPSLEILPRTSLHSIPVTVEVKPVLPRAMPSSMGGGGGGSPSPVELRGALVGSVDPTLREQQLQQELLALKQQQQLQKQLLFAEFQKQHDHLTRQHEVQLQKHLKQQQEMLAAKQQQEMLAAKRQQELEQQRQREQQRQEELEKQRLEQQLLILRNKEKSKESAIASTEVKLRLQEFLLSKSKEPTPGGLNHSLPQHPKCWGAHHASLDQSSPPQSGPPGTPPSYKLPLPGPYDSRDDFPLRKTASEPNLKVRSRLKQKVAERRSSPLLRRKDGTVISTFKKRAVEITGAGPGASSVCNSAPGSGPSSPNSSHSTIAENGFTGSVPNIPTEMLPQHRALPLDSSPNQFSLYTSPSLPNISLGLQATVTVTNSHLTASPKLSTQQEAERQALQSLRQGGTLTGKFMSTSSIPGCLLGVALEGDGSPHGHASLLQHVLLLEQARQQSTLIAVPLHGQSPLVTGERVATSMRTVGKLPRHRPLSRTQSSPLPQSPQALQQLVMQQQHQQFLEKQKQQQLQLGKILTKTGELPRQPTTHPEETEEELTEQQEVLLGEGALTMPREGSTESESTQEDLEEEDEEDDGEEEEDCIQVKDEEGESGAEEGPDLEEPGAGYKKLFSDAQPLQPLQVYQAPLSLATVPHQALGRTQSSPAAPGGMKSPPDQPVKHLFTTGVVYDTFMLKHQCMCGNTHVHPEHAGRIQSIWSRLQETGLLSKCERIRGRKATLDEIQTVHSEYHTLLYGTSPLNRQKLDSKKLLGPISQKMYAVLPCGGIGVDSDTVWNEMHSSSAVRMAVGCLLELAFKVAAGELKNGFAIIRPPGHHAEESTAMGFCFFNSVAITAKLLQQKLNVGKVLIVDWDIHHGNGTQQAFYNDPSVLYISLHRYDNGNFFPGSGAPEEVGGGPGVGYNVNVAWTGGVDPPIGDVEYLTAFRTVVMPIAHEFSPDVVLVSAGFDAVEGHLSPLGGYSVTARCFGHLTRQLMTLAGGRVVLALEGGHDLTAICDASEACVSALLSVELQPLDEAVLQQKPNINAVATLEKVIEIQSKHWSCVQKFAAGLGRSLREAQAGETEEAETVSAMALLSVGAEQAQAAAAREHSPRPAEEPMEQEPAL
Sequence of Histone deacetylase 11 (Q96DB2 whole entry, the tested form may be a part): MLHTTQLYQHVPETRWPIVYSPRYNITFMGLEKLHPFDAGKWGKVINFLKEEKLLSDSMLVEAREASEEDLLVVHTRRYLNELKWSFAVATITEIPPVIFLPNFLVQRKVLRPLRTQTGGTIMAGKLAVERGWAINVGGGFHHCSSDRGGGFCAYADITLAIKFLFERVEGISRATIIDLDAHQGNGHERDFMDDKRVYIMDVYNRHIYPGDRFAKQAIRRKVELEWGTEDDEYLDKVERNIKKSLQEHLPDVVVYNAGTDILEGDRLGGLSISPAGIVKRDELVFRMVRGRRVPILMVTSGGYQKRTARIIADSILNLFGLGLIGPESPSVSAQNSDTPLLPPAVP
Sequence of Histone deacetylase 2 (Q92769 whole entry, the tested form may be a part): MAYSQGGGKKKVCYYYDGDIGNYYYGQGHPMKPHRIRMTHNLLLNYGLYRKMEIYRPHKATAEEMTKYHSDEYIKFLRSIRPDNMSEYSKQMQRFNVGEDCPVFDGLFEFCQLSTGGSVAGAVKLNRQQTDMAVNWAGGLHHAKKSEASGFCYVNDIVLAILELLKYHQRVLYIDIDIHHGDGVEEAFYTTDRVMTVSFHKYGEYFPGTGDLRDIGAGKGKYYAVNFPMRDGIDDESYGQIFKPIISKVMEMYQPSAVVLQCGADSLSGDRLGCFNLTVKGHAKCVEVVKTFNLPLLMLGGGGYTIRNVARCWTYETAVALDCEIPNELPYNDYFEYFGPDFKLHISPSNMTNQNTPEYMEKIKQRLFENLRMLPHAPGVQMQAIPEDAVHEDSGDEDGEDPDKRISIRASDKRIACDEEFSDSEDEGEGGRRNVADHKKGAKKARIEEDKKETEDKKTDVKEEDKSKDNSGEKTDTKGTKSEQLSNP
Sequence of Polyamine deacetylase HDAC10 (Q969S8 whole entry, the tested form may be a part): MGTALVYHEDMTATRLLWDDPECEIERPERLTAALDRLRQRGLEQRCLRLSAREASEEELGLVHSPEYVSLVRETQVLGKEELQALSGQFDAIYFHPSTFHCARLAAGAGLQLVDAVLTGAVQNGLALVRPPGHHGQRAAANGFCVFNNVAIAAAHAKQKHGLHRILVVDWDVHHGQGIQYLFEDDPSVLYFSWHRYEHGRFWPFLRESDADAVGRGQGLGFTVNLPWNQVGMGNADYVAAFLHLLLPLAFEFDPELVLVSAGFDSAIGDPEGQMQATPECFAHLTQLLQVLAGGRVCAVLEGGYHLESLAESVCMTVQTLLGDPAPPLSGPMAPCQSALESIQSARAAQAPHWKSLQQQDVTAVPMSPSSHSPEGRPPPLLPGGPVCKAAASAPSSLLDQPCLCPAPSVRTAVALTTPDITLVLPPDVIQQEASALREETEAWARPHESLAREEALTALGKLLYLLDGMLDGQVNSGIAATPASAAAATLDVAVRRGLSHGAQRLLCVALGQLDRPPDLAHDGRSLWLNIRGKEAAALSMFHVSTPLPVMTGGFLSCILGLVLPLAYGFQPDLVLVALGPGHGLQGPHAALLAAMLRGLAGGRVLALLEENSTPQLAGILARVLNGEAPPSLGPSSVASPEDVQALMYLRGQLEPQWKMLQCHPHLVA
Sequence of Histone deacetylase 4 (P56524 whole entry, the tested form may be a part): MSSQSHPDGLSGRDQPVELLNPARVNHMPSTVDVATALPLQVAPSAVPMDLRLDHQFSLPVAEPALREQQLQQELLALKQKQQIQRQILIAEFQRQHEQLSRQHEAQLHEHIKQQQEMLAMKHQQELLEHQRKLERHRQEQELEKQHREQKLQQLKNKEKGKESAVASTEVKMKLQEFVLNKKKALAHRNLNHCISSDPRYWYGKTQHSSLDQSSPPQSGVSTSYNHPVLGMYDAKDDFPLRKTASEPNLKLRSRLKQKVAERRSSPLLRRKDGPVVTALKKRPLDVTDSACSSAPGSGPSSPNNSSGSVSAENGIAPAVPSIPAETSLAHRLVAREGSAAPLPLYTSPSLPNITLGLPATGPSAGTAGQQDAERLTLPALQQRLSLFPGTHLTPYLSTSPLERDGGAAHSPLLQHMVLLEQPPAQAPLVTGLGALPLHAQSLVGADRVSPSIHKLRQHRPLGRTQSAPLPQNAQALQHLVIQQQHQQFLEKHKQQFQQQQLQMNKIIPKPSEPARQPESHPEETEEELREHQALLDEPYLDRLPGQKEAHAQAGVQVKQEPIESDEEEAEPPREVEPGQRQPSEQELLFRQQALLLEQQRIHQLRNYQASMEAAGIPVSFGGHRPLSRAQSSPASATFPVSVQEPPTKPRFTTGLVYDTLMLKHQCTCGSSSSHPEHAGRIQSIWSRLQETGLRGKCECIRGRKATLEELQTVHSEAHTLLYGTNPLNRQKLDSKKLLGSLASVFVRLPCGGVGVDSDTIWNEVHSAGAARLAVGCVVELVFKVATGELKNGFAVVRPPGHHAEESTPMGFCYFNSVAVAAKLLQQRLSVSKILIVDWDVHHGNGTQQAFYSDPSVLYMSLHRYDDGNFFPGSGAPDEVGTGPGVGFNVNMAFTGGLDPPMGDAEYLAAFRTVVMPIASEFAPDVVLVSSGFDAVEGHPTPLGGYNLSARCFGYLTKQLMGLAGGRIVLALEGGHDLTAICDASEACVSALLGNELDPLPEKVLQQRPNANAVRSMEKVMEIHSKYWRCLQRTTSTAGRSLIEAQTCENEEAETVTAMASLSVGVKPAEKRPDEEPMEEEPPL
Sequence of Histone deacetylase 3 (O15379 whole entry, the tested form may be a part): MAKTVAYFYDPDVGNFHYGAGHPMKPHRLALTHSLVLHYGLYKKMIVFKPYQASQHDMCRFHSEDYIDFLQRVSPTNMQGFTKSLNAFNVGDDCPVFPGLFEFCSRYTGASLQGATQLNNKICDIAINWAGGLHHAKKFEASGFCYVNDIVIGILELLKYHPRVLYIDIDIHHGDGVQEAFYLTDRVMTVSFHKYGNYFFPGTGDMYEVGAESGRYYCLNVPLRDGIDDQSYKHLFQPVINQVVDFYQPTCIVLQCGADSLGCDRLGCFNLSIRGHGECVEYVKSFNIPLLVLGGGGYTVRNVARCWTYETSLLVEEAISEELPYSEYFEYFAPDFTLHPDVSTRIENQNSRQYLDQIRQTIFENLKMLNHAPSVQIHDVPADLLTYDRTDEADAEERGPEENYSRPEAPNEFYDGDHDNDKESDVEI

Structure (SMILES)	IC50 (Histone deacetylase 5) [µM]	inhibition [1]	IC50 (Histone deacetylase 11) [µM]	inhibition [2]	IC50 (Histone deacetylase 3) [µM]	IC50 (Histone deacetylase 2) [µM]	IC50 (Histone deacetylase 9) [µM]	Activity (NCI-H1975 [3])	GI50 (A549) [µM]	inhibition [4]	inhibition (NCI-H1975 [5])	Activity (NCI-H1975 [6])	IC50 [7] [µM]	GI50 (NCI-H1975 [8]) [µM]	inhibition [9]	GI50 (HCT-116) [µM]	IC50 [10] [µM]	Activity (NCI-H1975 [11])	IC50 (Histone deacetylase 4) [µM]	IC50 [12] [µM]	also measured
CC(C)c1cc(C(=O)N(C)c2ccc(NC(=O)CCCCCCCC(=O)NO)cc2)c(O)cc1O	5.41	Dose-dependent effect	1.89	Active	1.44	4.91	> 10	Active	0.44	Active	Active	Active	> 10	0.4	Active	1.06	0.0772	Active	> 10	> 10	IC50 (Histone deacetylase): 0.361 µM; inhibition [13]: Active; inhibition [14]: Active
CC(C)c1cc(C(=O)N(C)c2ccc(NC(=O)CCCCCCC(=O)NO)cc2)c(O)cc1O	7.86	Dose-dependent effect	3.61	Active	2.06	1.19	> 10	Active	0.77	Active	Active	Active	2.67	0.69	Active	0.83	0.153	Active	> 10	> 10	IC50 (Histone deacetylase): 0.195 µM; inhibition [13]: Active; inhibition [14]: Active
